Test results published in ChEMBL document CHEMBL3259534, “Diterpenoids from Croton laui and their cytotoxic and antimicrobial activities” (J Nat Prod, 2014).
Converted amounts (≈) assume the structure as drawn.

Columns and labels:
[1] = test system: HL-60; assay: Cytotoxicity against human HL60 cells after 72 hrs by MTT assay; assay type: functional, cell-based; details: HL-60, 72 h
How it was run: (§1)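 MTT viability assay on HL-60 human premyelocytic leukemia cells and P-388 murine leukemia cells. Adriamycin was included as the positive control.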

[2] = test system: P388; assay: Cytotoxicity against mouse P388 cells after 72 hrs by MTT assay; assay type: functional, cell-based; details: P388, 72 h; how it was run: as §1
[3] = test system: Staphylococcus aureus; assay: Antimicrobial activity against Staphylococcus aureus ATCC 25923 by microdilution method; assay type: functional
How it was run: (§2)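 In vitro antibacterial test by microdilution. Strains were drawn from a panel of Gram-positive and Gram-negative bacteria. Ofloxacin was run as the positive control. The read-out is MIC.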

[4] = test system: Staphylococcus epidermidis; assay: Antimicrobial activity against Staphylococcus epidermidis ATCC 12228 by microdilution method; assay type: functional; how it was run: as §2
[5] = test system: Kocuria rhizophila; assay: Antimicrobial activity against Micrococcus luteus ATCC 9341 by microdilution method; assay type: functional; how it was run: as §2
[6] = test system: Bacillus subtilis; assay: Antimicrobial activity against Bacillus subtilis CMCC 63501 by microdilution method; assay type: functional
[7] = test system: Escherichia coli; assay: Antimicrobial activity against Escherichia coli ATCC 25922 by microdilution method; assay type: functional; how it was run: as §2
[8] = test system: Shigella flexneri; assay: Antimicrobial activity against Shigella flexneri ATCC 12022 by microdilution method; assay type: functional; how it was run: as §2
[9] = test system: Pseudomonas aeruginosa; assay: Antimicrobial activity against Pseudomonas aeruginosa ATCC 14502 by microdilution method; assay type: functional; how it was run: as §2
[10] = test system: Candida albicans; assay: Antimicrobial activity against Candida albicans ATCC 1600 by agar dilution method; assay type: functional
How it was run: (§3)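 In vitro antifungal test by agar dilution against a panel of yeasts and dermatophytes. Amphotericin B served as the positive control. Activity is reported as MIC.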

[11] = test system: Saccharomyces; assay: Antimicrobial activity against Saccharomyces sake ATCC 26421 by agar dilution method; assay type: functional; how it was run: as §3
[12] = test system: Nannizzia gypsea; assay: Antimicrobial activity against Microsporum gypseum ATCC 14683 by agar dilution method; assay type: functional; how it was run: as §3
[13] = test system: Trichophyton rubrum; assay: Antimicrobial activity against Trichophyton rubrum ATCC 10218 by agar dilution method; assay type: functional; how it was run: as §3

MIC [3] [µM]	MIC [4] [µM]	MIC [5] [µM]	MIC [6] [µM]	MIC [7] [µM]	MIC [8] [µM]	MIC [9] [µM]	MIC [10] [µM]	MIC [11] [µM]	MIC [12] [µM]	MIC [13] [µM]	SMILES	IC50 [1] [µM]	IC50 [2] [µM]
> 150	> 150	> 150	> 150	> 150	> 150	> 150	> 150	> 150	> 150	> 150	C[C@@H]1CC[C@]2(C)[C@H](CC[C@@H](O)[C@]2(C)O)[C@@]1(C)C[C@H](O)c1ccoc1	≥ 10	≥ 10
> 150	> 150	> 150	> 150	> 150	> 150	> 150	> 150	> 150	> 150	> 150	C[C@@H]1C(=O)CC[C@H]2[C@@]1(C)CC[C@H]1C(=O)O[C@H](c3ccoc3)C[C@]21C (relative stereo)	≥ 10	≥ 10
> 150	> 150	> 150	> 150	> 150	> 150	> 150	> 150	> 150	> 150	> 150	C/C(=C\CO)[C@@H]1C[C@@H]2[C@@]3(C)CCCC(C)(C)[C@@H]3C[C@H](O)[C@@]2(C)O1	≥ 10	≥ 10
> 150	> 150	> 150	> 150	> 150	> 150	> 150	> 150	> 150	> 150	> 150	C=C1CC[C@H]2[C@](C)(CO)[C@H](O)CC[C@]2(C)[C@H]1C/C=C(\C)C=O	≥ 10	≥ 10
> 150	> 150	> 150	> 150	> 150	> 150	> 150	> 150	> 150	> 150	> 150	C=C1C[C@H](OC(C)=O)[C@]23C(C(=O)OC)=CCC[C@H]2[C@]12C[C@H](c1ccoc1)O[C@H]2O[C@@H]3O	≥ 10	≥ 10
> 150	> 150	> 150	> 150	> 150	> 150	> 150	> 150	> 150	> 150	> 150	C[C@@H]1CC[C@]2(C)[C@H](CC[C@@H](O)[C@]2(C)O)[C@@]1(C)CCc1ccoc1	≥ 10	≥ 10
> 150	> 150	> 150	> 150	> 150	> 150	> 150	> 150	> 150	> 150	> 150	C=C1CC[C@]23C(C(=O)OC)=CCC[C@H]2[C@]12C[C@H](c1ccoc1)O[C@H]2O[C@@H]3O (relative stereo)	≥ 10	≥ 10
> 150	> 150	> 150	> 150	> 150	> 150	> 150	> 150	> 150	> 150	> 150	C=C1C[C@@H]2OC(=O)C3=CCC[C@H]4[C@]15C[C@H](c1ccoc1)O[C@H]5OC(=O)[C@]324 (relative stereo)	9.42	7.45
> 150	> 150	> 150	> 150	> 150	> 150	> 150	> 150	> 150	> 150	> 150	COC(=O)C1=CCC[C@@H]2[C@]13CC[C@H](C)[C@@]21C[C@H](c2ccoc2)O[C@H]1O[C@@H]3O	≥ 10	≥ 10
> 150	> 150	> 150	> 150	> 150	> 150	> 150	> 150	> 150	> 150	> 150	C=C1[C@H](O)CC[C@@H]2[C@@]3(C)C[C@@H](c4ccoc4)OC(=O)[C@@H]3CC[C@@]12C (relative stereo)	≥ 10	≥ 10
> 150	> 150	> 150	> 150	> 150	> 150	> 150	> 150	> 150	> 150	> 150	C=C1CC[C@]23C(C(=O)OC)=CCC[C@H]2[C@]12C[C@H](c1ccoc1)O[C@H]2O[C@H]3O (relative stereo)	≥ 10	≥ 10
> 150	> 150	> 150	> 150	> 150	> 150	> 150	> 150	> 150	> 150	> 150	C=C1C[C@H](OC(C)=O)[C@]23C(C(=O)OC)=CCC[C@H]2[C@]12C[C@H](c1ccoc1)O[C@H]2O[C@H]3O	≥ 10	≥ 10
43.4 (≈ 12.5 µg/mL)	43.4 (≈ 12.5 µg/mL)	43.4 (≈ 12.5 µg/mL)	43.4 (≈ 12.5 µg/mL)								CC1=CCC[C@@H]2[C@@](C)(CCC3=CCOC3)[C@H](C)CC[C@@]12C (relative stereo)	≥ 10	≥ 10
> 150	> 150	> 150	> 150	> 150	> 150	> 150	> 150	> 150	> 150	> 150	COC(=O)C1=CCC[C@@H]2[C@]13CC[C@H](C)[C@@]21C[C@H](c2ccoc2)O[C@H]1O[C@H]3O	≥ 10	≥ 10
